# Test results taken from ChEMBL document CHEMBL3352666, “Human Toll-like receptor 8-selective agonistic activities in 1-alkyl-1H-benzimidazol-2-amines” (J Med Chem, 2014).
# Active and inactive are the calls of the source. The rule behind the calls is not given here.
# Tests used:
# Assay type in all cases: cell-based
# Toll-like receptor 8 = target: T1, Toll-like receptor 8 (Homo sapiens, UniProt Q9NR97); assay: Agonist activity at human TLR8 stably expressed in HEK293 cells co-expressing secreted alkaline phosphatase assessed as NF-kappaB induction by liquid handler-assisted reporter gene assay
# T1 sequence (Q9NR97 whole entry): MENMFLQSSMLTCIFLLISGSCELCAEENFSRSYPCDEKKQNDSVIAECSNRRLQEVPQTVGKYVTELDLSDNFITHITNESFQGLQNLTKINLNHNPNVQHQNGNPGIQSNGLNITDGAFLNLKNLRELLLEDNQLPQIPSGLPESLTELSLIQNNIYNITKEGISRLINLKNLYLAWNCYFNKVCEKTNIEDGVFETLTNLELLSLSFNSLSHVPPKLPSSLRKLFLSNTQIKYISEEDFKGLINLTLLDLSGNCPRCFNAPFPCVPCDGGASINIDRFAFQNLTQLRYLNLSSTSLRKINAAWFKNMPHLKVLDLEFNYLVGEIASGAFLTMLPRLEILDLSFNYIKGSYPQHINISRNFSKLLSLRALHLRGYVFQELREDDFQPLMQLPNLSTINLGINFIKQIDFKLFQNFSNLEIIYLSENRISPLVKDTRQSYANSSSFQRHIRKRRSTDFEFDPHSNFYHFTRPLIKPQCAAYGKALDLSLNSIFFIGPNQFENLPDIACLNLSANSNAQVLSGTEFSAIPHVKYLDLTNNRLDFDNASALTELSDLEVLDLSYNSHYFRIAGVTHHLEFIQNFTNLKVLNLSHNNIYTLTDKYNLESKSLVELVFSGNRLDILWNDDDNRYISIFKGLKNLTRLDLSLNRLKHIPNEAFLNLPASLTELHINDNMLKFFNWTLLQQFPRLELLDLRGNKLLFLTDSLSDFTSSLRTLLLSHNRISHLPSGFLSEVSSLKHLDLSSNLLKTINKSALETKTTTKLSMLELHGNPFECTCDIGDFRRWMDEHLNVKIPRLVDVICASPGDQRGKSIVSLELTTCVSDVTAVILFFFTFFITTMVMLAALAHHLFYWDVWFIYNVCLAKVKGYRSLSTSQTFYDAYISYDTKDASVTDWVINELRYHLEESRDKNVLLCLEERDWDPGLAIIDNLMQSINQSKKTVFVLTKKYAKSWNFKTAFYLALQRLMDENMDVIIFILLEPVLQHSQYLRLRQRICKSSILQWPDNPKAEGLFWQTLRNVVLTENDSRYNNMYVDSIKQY
# Procedure, shortened: (§1)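 HEK293 reporter cells stably co-transfected with the respective human TLR or NOD receptor plus NF-κB/AP-1-driven secreted alkaline phosphatase, kept in selection medium. About 10^5 cells/ml were incubated with graded concentrations of test compound in 384-well format. Supernatant sAP was read colorimetrically at 620 nm with an alkaline phosphatase-specific chromogen in detection medium.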
# [1] = target: Toll-like receptor 2 (Homo sapiens) (UniProt O60603); assay: Agonist activity at human TLR2 stably expressed in HEK293 cells co-expressing secreted alkaline phosphatase assessed as NF-kappaB induction by liquid handler-assisted reporter gene assay; procedure, shortened: as §1
# Sequence of Toll-like receptor 2 (Homo sapiens) (O60603 whole entry): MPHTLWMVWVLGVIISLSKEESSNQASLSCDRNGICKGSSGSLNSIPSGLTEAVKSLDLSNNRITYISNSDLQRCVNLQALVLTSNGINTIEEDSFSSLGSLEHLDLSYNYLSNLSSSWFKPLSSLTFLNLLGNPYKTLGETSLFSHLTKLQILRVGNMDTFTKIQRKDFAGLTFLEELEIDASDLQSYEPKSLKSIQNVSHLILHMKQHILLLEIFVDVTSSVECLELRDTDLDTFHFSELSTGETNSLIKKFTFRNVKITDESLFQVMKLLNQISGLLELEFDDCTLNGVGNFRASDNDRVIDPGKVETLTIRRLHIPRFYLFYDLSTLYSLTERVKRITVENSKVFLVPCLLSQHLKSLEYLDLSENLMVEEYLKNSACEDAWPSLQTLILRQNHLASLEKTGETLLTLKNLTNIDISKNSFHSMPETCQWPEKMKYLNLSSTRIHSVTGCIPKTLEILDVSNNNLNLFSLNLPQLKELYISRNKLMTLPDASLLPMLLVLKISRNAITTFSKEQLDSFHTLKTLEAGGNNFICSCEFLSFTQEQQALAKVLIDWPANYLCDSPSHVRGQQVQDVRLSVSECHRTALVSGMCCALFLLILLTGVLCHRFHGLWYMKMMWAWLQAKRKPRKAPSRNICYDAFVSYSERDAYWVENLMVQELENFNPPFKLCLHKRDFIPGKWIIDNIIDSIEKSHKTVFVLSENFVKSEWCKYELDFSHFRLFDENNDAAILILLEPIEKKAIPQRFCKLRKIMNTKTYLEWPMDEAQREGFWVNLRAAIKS
# [2] = target: Toll-like receptor 4 (Homo sapiens) (UniProt O00206); assay: Agonist activity at human TLR4 stably expressed in HEK293 cells co-expressing secreted alkaline phosphatase assessed as NF-kappaB induction by liquid handler-assisted reporter gene assay; procedure, shortened: as §1
# Sequence of Toll-like receptor 4 (Homo sapiens) (O00206 whole entry): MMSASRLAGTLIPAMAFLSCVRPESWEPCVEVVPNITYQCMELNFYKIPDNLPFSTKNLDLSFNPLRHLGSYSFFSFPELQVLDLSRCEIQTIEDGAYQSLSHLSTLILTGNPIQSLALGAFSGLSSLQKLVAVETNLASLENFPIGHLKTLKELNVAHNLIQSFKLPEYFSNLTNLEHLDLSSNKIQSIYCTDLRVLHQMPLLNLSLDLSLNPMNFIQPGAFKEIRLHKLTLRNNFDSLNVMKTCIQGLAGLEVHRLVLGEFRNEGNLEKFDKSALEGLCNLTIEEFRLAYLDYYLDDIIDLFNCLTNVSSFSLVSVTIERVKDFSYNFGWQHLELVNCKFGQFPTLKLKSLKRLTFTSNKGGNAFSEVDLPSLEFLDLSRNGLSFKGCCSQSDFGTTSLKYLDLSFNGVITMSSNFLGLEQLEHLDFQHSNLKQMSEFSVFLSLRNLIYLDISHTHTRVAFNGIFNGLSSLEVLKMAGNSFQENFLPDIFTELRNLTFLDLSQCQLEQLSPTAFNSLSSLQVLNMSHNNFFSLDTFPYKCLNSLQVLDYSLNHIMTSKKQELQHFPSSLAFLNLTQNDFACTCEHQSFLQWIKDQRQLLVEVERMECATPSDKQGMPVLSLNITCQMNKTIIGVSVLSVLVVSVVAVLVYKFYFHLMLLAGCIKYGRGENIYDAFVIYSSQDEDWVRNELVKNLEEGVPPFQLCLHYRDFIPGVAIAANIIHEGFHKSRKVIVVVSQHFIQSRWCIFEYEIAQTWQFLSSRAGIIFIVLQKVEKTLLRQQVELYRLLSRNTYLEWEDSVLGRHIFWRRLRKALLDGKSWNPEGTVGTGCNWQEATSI
# [3] = target: Toll-like receptor 5 (Homo sapiens) (UniProt O60602); assay: Agonist activity at human TLR5 stably expressed in HEK293 cells co-expressing secreted alkaline phosphatase assessed as NF-kappaB induction by liquid handler-assisted reporter gene assay; procedure, shortened: as §1
# Sequence of Toll-like receptor 5 (Homo sapiens) (O60602 whole entry): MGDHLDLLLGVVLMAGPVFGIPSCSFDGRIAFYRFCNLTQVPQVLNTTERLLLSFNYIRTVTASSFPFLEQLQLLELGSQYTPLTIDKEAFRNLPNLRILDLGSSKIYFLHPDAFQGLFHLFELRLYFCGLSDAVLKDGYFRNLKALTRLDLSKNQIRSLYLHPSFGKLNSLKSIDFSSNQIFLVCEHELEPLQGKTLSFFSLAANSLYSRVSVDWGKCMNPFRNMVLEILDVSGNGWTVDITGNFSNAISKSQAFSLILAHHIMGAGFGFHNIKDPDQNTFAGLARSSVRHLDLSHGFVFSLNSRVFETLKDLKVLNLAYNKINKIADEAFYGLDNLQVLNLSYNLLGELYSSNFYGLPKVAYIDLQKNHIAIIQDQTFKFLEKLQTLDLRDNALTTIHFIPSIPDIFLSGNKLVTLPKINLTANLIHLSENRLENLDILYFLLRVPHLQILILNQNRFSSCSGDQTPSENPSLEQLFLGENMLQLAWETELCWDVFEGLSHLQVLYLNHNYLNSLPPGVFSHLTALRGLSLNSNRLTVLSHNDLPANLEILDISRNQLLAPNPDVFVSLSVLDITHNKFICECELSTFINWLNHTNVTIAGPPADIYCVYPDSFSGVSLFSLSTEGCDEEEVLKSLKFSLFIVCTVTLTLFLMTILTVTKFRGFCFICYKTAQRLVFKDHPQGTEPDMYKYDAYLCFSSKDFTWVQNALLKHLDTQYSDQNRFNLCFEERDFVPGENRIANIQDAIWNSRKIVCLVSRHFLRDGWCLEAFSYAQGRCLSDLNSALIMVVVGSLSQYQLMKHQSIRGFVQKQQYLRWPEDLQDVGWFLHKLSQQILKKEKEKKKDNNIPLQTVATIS
# [4] = target: T2, Toll-like receptor 7 (Homo sapiens) (UniProt Q9NYK1); assay: Agonist activity at human TLR7 stably expressed in HEK293 cells co-expressing secreted alkaline phosphatase assessed as NF-kappaB induction by liquid handler-assisted reporter gene assay; procedure, shortened: as §1
# T2 sequence (whole entry): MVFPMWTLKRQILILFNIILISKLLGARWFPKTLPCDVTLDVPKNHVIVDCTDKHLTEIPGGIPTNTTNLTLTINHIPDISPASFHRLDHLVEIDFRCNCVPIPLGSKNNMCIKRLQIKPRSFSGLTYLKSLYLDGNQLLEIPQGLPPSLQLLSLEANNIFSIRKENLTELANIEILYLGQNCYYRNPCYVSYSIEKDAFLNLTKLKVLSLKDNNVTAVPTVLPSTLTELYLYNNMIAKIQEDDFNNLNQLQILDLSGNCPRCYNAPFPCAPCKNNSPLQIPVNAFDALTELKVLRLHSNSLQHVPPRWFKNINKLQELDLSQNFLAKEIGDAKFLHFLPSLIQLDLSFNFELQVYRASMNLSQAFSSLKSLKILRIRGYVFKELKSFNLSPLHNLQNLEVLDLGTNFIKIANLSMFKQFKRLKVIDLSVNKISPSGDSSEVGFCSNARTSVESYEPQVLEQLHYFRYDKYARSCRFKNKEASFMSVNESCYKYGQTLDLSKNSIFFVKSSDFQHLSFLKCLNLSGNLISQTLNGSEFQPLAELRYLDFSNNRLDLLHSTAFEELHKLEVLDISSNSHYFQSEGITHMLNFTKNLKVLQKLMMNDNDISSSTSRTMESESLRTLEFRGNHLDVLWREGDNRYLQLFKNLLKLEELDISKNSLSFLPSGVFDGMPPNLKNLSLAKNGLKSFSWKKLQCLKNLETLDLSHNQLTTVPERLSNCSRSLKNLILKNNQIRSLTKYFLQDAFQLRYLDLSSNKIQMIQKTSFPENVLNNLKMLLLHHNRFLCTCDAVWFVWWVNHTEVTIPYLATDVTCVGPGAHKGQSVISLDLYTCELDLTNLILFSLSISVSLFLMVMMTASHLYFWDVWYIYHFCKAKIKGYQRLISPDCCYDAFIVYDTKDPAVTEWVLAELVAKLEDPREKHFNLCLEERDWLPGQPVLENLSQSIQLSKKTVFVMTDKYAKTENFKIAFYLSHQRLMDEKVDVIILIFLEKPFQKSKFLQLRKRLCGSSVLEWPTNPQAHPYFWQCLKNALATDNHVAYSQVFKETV
# [5] = target: Nucleotide-binding oligomerization domain-containing protein 2 (Homo sapiens, UniProt Q9HC29); assay: Antagonist activity at human NOD2 stably expressed in HEK293 cells co-expressing secreted alkaline phosphatase assessed as NF-kappaB induction by liquid handler-assisted reporter gene assay
# Sequence of Nucleotide-binding oligomerization domain-containing protein 2 (Q9HC29 whole entry, the tested form may be a part): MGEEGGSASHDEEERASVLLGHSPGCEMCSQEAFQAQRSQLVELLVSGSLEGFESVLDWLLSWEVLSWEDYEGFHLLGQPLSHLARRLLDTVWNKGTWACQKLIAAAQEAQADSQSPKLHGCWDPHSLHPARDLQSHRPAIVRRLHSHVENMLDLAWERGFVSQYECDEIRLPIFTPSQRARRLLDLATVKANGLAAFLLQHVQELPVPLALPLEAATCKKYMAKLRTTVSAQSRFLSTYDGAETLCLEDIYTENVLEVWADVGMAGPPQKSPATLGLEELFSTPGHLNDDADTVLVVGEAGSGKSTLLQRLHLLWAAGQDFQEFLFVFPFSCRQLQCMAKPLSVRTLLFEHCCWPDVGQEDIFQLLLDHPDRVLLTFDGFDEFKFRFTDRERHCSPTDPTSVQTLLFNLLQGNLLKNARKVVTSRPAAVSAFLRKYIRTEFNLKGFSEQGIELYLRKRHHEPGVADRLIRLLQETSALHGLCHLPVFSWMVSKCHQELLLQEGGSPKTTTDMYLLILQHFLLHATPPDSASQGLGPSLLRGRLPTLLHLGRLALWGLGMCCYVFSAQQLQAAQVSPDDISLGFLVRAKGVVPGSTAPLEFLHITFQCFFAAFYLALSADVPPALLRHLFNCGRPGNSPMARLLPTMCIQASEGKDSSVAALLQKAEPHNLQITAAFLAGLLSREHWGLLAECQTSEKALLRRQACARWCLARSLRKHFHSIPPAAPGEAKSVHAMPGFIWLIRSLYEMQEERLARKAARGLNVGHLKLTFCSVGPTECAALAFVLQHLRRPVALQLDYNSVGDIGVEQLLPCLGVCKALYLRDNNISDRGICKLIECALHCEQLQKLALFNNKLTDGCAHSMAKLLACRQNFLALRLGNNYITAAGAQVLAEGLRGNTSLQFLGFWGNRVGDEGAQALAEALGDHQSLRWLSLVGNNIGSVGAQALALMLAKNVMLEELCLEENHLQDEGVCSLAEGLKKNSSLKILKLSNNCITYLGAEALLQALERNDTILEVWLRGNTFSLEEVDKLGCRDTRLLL
Compound,EC50 (Toll-like receptor 8),Activity [1],Activity [2],Activity [3],Activity [4],IC50 [5] [µM]
CCCCCn1c(N)nc2c(Cl)cccc21,Not Active,inactive,inactive,inactive,inactive,–
CCCCCn1c(N)nc2ccc3ccccc3c21,Not Active,inactive,inactive,inactive,inactive,> 10
CCCCC1C(N)=Nc2ccccc21.Cl (stereo not given),ND(Unstable),inactive,inactive,inactive,inactive,–
CCCCCn1c(N)nc2c([N+](=O)[O-])cccc21,Not Active,inactive,inactive,inactive,inactive,–
CCCCC1(O)C(N)=Nc2ccccc21 (stereo not given),Not Active,inactive,inactive,inactive,inactive,–
CCCCCn1c(NC(C)=O)nc2ccccc21,Not Active,inactive,inactive,inactive,inactive,> 10
CCCCOC(=O)n1c(N)nc2ccccc21,Not Active,inactive,inactive,inactive,inactive,–
CCCCCn1c(N)nc2c(-c3ccccc3)cccc21,Not Active,inactive,inactive,inactive,inactive,> 10
CCCCCn1c(N)nc2c(Cc3ccccc3)cccc21,Not Active,inactive,inactive,inactive,inactive,> 10
CCCCCn1c(N)nc2c(C(F)(F)F)cccc21,Not Active,inactive,inactive,inactive,inactive,–
CCCCCn1c(N)nc2c(OCc3ccccc3)cccc21,Not Active,inactive,inactive,inactive,inactive,> 10
NCc1cccc(Cn2c(N)nc3ccccc32)c1,Not Active,inactive,inactive,inactive,inactive,–
CCCCCn1c(N)nc2cc3ccccc3cc21,Not Active,inactive,inactive,inactive,inactive,> 10
Nc1nc2ccccc2n1Cc1ccccc1,Not Active,inactive,inactive,inactive,inactive,–

# Results, then the molecule that gave them:
EC50 (Toll-like receptor 8),Activity [1],Activity [2],Activity [3],Activity [4],IC50 [5] [µM],Compound
Not Active,inactive,inactive,inactive,inactive,–,CCCCCn1c(N)nc2ncccc21
–,inactive,inactive,inactive,inactive,–,CCCCCn1c(N)nc2c(C)cccc21
Not Active,inactive,inactive,inactive,inactive,–,CCCCCn1c(N)nc2c(F)cccc21
Not Active,inactive,inactive,inactive,inactive,–,CCCCCn1c(N)nc2ccncc21
Not Active,inactive,inactive,inactive,inactive,–,CCCCCn1c(N)nc2c(Br)cccc21
Not Active,inactive,inactive,inactive,inactive,–,CCCCCn1c(N)nc2cccnc21
Not Active,inactive,inactive,inactive,inactive,–,CCCCCn1c(N)nc2cnccc21
